What was measured:
[1] = folding enthalpy; higher = less favourable; fluorescence melt of hairpins on a sequencing array, two-state fit; conditions: sodium 0.088 M
Method in brief: (§1)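 Hairpins were imaged by Cy3 fluorescence on a sequenced MiSeq flow cell with annealed Cy3 and quencher oligos, in 50 mM Na-HEPES pH 8.0, 25 mM NaCl, in 2.5 °C steps up to 60 °C. Bootstrapped two-state fits of normalised signals gave melting temperature and folding enthalpy. Four replicates were combined by inverse variance, and fitted temperatures were raised by 9.35 °C to match UV melts.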

[2] = melting temperature; fluorescence melt of hairpins on a sequencing array, two-state fit, raised by 9.35 °C to match UV melts; conditions: sodium 0.088 M
Method in brief: as §1

Row | Sequence | folding enthalpy [1] [kcal/mol] | Tm [2] [°C]
1 | GCCGTGCGAAAGCGCAGC ((.(.((....)).).)) | -13 | 49.1
2 | GACCACGAAAGTGGTGTC ((((((....)))..))) | -12.2 | 55.4
3 | CGCATCGGAAACGACGCG (((.(((....))).))) | -41.2 | 51.6
4 | GCCCAGCGAAAGCTCTGC ((..(((....)))..)) | -6.7 | 26.9
5 | GCCGCCGAAAGGCTTGGC ((((((....)))..))) | -21 | 54.5
6 | GACCTGGGAAACCGGGTC ((((.((....)).)))) | -44.8 | 57.1
7 | GTTTGCGGAAACGTAAAC ((((.((....)).)))) | -32.3 | 48.6
8 | GCGTGGCGAAAGCATCGC (((..((....))..))) | -31.9 | 62.1
9 | GATCCAGGTATGGATC ((((((....)))))) | -35.1 | 58
10 | GAATTCGGAAACGAACTC ((.((((....)))).)) | -17.4 | 33.7
11 | GCTATCGAAAGATGGAGC ((((((....)))..))) | -15.9 | 33.6
12 | GCCACGCGAAAGCCGGGC (((..((....))..))) | -24.1 | 58
13 | GATCAAGTATTTGATC ((((((....)))))) | -37.8 | 50.3
14 | GATCGGTAGTCCGATC ((((((....)))))) | -44.4 | 55.6
15 | GATCATCACGATGATC ((((((....)))))) | -42.6 | 51.8
16 | GTTTACGGAAACGTGAAC (((.(((....))).))) | -27.7 | 46
17 | GCAAGCCGAAAGGCTGC (((.(((....)))))) | -18.8 | 68.5
18 | GATCCCGTGGGGGATC ((((((....)))))) | -31.9 | 60
19 | GATCAGGGGTCTGATC ((((((....)))))) | -32.6 | 50.8
20 | GTCGGCGGAAACGCTGAC (((.(((....))).))) | -39.3 | 63.1
21 | GATCCTGCCAAGGATC ((((((....)))))) | -38.6 | 65.6
22 | GCGTACTAACGC ((((....)))) | -27.2 | 53
23 | GATCGCCTACGCGATC ((((((....)))))) | -39.5 | 67.4

Row | Sequence | folding enthalpy [1] [kcal/mol] | Tm [2] [°C]
24 | GGGAGATCGAAAGATCCC (((..(((....)))))) | -14.5 | 49.8
25 | GACCTCCCGAAAGGGGTC (((..(((....)))))) | -15.2 | 40
26 | GATCAAAGAATTGATC ((((((....)))))) | -21.8 | 40
27 | GTGGGTCCGAAAGGACAC (((..(((....)))))) | -19 | 63
28 | GATCAGAGCCTGATC ((((((...)))))) | -25.4 | 47.4
29 | GCAAGCGAAAGCTATGC ((((((....))).))) | -23 | 51.2
30 | GCATCGCGAAAGCGCCGC ((..(((....)))..)) | -10.5 | 38
31 | GATCACTAGGTGATC ((((((...)))))) | -40.9 | 55.2
32 | GCGGTCGAAAGACACCGC ((((((....)))..))) | -24.4 | 53.3
33 | GATCAACGACTTGATC ((((((....)))))) | -32.3 | 40.7
34 | GGAGTCACGAAAGTGTCC (((..(((....)))))) | -13.7 | 32.1
35 | GCAGCAGGAAACCGCTAC (.(((.(....).))).) | -14.6 | 28.1
36 | GAGGACGAAAGTCGGCTC ((((((....)))..))) | -16.7 | 45.6
37 | GACAGAGGAAACTCCGTC (((.(((....))).))) | -18.3 | 35
38 | GATCGATCCCTCGATC ((((((....)))))) | -44.1 | 52.8
39 | GAAATGCGAAAGCAATTC (((.(((....))).))) | -20 | 45.3
40 | GAGGATACGAAAGTACTC (((..(((....)))))) | -9.94 | 26.8
41 | GGTTACGAAAGTAAACC ((((((....))).))) | -24.2 | 48.8
42 | GCCGTGGCGAAAGCCGGC (((..(((....)))))) | -21.4 | 62.8
43 | GAAGCCGAAAGGCAGTTC ((((((....)))..))) | -9.04 | 30
44 | GTGCTAGGAAACTAGTGC (..((((....))))..) | -30.2 | 39.1
45 | GGTCGCACGAAAGTGACC (((..(((....)))))) | -18.1 | 49.6
46 | CGCGGAACATTCCGCG ((((((....)))))) | -35.9 | 65.3

Row | Sequence | folding enthalpy [1] [kcal/mol] | Tm [2] [°C]
47 | GTAGGCGAAAGCCGTAC ((((((....))).))) | -13 | 57.3
48 | GCTGGTGGAAACGCCAGC (((((.(....).))))) | -52.9 | 61.8
49 | GACGGCGAAAGCCCTGTC ((((((....)))..))) | -13.6 | 38.6
50 | GCCCCCGAAAGGGCCGGC ((((((....)))..))) | -16.4 | 54.3
51 | GCCCGCGAAAGCGGAGGC ((((((....)))..))) | -13.7 | 60
52 | GGGAAAACGAAAGTTCCC (((..(((....)))))) | -27.1 | 43.5
53 | GCTGTTCGAAAGAAGAGC (((.(((....))).))) | -37.2 | 50.6
54 | GATCGTACCGACGATC ((((((....)))))) | -53.3 | 53.4
55 | GGTGACGAAAGTCAACC ((((((....))).))) | -19.6 | 56.1
56 | GGCCTCGAAAGAGCGCC ((((((....))).))) | -21.8 | 56.7
57 | GCTGCGCGAAAGCCGAGC (((..((....))..))) | -17 | 45
58 | GATCGATGAATCGATC ((((((....)))))) | -41.1 | 55.1
59 | GCGCTCACGAAAGTGCGC (((..(((....)))))) | -37.8 | 60
60 | GCTGGCGAAAGCCCTAGC ((((((....)))..))) | -12 | 40.9
61 | GCTTGGGGAAACCCAAGC (((((((....))))))) | -43.6 | 68.3
62 | TCCAGGAAACTGGA (((((....))))) | -22.8 | 46
63 | GCGAACGGAAACGCTCAC (.((.((....)).)).) | -14.3 | 34
64 | GCAGAGGGAAACCTCTAC (.(((((....))))).) | -14.7 | 35.2
65 | GGCATCGGAAACAATGCC (((((.(....).))))) | -30.4 | 46.7
66 | GCGACATCGAAAGATCGC (((..(((....)))))) | -26.7 | 45.9
67 | GATCGGACGACCGATC ((((((....)))))) | -35.1 | 57.3
68 | GCTCAAGGAAACTTGAGC (((((((....))))))) | -46.3 | 64.4
69 | GTGCACGAAAGTGGTCAC ((((((....)))..))) | -15.9 | 40.2

Source: the array DNA melting data of Ke et al. (doi:10.1101/2024.01.08.574731)
